Results from ChEMBL document CHEMBL2424550, “Discovery of cyclic sulfoxide hydroxyethylamines as potent and selective β-site APP-cleaving enzyme 1 (BACE1) inhibitors: structure based design and in vivo reduction of amyloid β-peptides” (Bioorg Med Chem Lett, 2013).

Key:
[1] = Lipophilicity, log P of the compound; format: physicochemical; conditions: octanol/water
[2] = Apparent permeability of the compound in MDCK cells expressing human MDR1; format: ADME, cell-based, Canis lupus familiaris; conditions: dog
How it was run: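 Apparent permeability (Papp, […]) measured across MDR1-MDCK cell monolayers transfected with human MDR1.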

[3] = Clearance in human liver microsomes; format: ADME, Microsome; conditions: read-out: CLH
How it was run: (§1)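 Compounds incubated at 37 °C with human or mouse liver microsomes.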

[4] = Clearance in mouse liver microsomes; format: ADME, Microsome; conditions: read-out: CLH; how it was run: as §1
[5] = Drug level in APP51/16 transgenic male mouse blood at 180 umol/kg, po after 4 hrs; format: ADME, organism-based; conditions: whole blood, read-out: Drug uptake
How it was run: (§2)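 Inhibitor given orally to APP51/16 transgenic mice as a suspension in water with 2% cremophor; ritonavir (12.5 mg/kg po, 0.5 h before inhibitor) where noted. Blood concentration (nmol/mL) and brain concentration (nmol/g) determined 4 h after dosing.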

[6] = Drug level in APP51/16 transgenic male mouse blood at 60 umol/kg, po after 4 hrs; format: ADME, organism-based; conditions: whole blood, read-out: Drug uptake; how it was run: as §2
Brain [7] = assay: Drug level in APP51/16 transgenic male mouse brain at 60 umol/kg, po after 4 hrs; format: ADME, organism-based; conditions: in vivo; how it was run: as §2
Brain [8] = assay: Drug level in APP51/16 transgenic male mouse brain at 180 umol/kg, po after 4 hrs; format: ADME, organism-based; conditions: in vivo; how it was run: as §2
Brain [9] = assay: Drug level in APP51/16 transgenic male mouse brain at 100 umol/kg, po after 4 hrs; format: ADME, organism-based; conditions: in vivo; how it was run: as §2
[10] = Drug level in APP51/16 transgenic male mouse blood at 100 umol/kg, po after 4 hrs; format: ADME, organism-based; conditions: whole blood, read-out: Drug uptake; how it was run: as §2
Brain [11] = assay: Drug level in APP51/16 transgenic female mouse brain at 100 umol/kg, po after 4 hrs; format: ADME, organism-based; conditions: in vivo
How it was run: (§3)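 APP51/16 transgenic mice received an oral suspension in water with 2% cremophor. Parent inhibitor measured 4 h post-dose in blood (nmol/mL) and brain (nmol/g).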

[12] = Drug level in APP51/16 transgenic female mouse blood at 100 umol/kg, po after 4 hrs; format: ADME, organism-based; conditions: whole blood, read-out: Drug uptake; how it was run: as §3
[13] = Dissociation constant, pKa of the compound; format: physicochemical
How it was run: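 Measured by multi-wavelength UV spectroscopy across a linear pH gradient of 2–12 units.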

[14] = Clearance in mouse; format: ADME, organism-based; conditions: in vivo
[15] = Bioavailability in mouse; format: ADME, organism-based; conditions: in vivo

SMILES | logP [1] | Papp [2] [×10⁻⁶ cm/s] | microsomal CLint [3] [µL/min/mg] | microsomal CLint [4] [µL/min/mg] | further results
COC[C@@H](Oc1cc(C[C@@H]2C[S@@+]([O-])C[C@H](NCc3cccc(OC(C)C)c3)[C@H]2O)cc(F)c1N)C(F)(F)F | 3.6 | 21 | 280 | 190 | 
CC(C)(C)c1cccc(CN[C@H]2C[S@@+]([O-])C[C@@H](Cc3cc(F)c(N)c(OC(C(F)(F)F)C(F)(F)F)c3)[C@@H]2O)c1 | 4.9 | 11 |  |  | 
CC(C)(C)c1cccc(CN[C@H]2C[S@+]([O-])C[C@@H](Cc3cc(F)c(N)c(OCC(F)(F)F)c3)[C@@H]2O)c1 | 4.3 | 19 |  |  | concentration at 4 h [5]: 6100 nM; concentration at 4 h [6]: 800 nM; Drug uptake (Brain [7]): 0.4 nmol/g; Drug uptake (Brain [8]): 1.3 nmol/g; Drug uptake (Brain [9]): 0.7 nmol/g; concentration at 4 h [10]: 2600 nM
COC[C@@H](Oc1cc(C[C@@H]2C[S@@+]([O-])C[C@H](NCc3cccc(C(C)(C)C)c3)[C@H]2O)cc(F)c1N)C(F)(F)F | 3.9 | 18 | 500 | 480 | concentration at 4 h [5]: 3800 nM; concentration at 4 h [6]: 300 nM; Drug uptake (Brain [7]): 0.1 nmol/g; Drug uptake (Brain [8]): 0.7 nmol/g; Drug uptake (Brain [9]): 0.2 nmol/g; concentration at 4 h [10]: 1000 nM
[2H]C([2H])(N[C@H]1C[S@+]([O-])C[C@@H](Cc2cc(F)c(N)c(O[C@H](COC)C(F)(F)F)c2)[C@@H]1O)c1cccc(C(C)C)c1 | 3.7 |  | 600 | 660 | Drug uptake (Brain [11]): 0.3 nmol/g; concentration at 4 h [12]: 1500 nM
COC[C@@H](Oc1cc(C[C@@H]2C[S@@+]([O-])C[C@H](NCc3cccc(C(C)(C)O)c3)[C@H]2O)cc(F)c1N)C(F)(F)F |  | 8 | 40 | 150 | 
CC(C)(C)c1cccc(CN[C@H]2C[S@+]([O-])C[C@@H](Cc3cc(O)c(N)c(F)c3)[C@@H]2O)c1 |  | 9 |  |  | 
COC[C@@H](Oc1cc(C[C@@H]2C[S@@+]([O-])C[C@H](NCc3cc(C(C)(C)C)ccn3)[C@H]2O)cc(F)c1N)C(F)(F)F | 3.5 | 19 | 140 | 400 | 
COC[C@@H](Oc1cc(C[C@@H]2C[S@@+]([O-])C[C@H](NCc3cc(C(C)(C)C)ccc3F)[C@H]2O)cc(F)c1N)C(F)(F)F | 4.1 | 24 | 400 | 580 | 
CC(C)(C)c1cccc(CN[C@H]2CS(=O)(=O)C[C@@H](Cc3cc(F)c(N)c(OC(C(F)(F)F)C(F)(F)F)c3)[C@@H]2O)c1 | 5.1 | 4 |  |  | pKa [13]: 5.7
CC(C)(C)c1cccc(CN[C@H]2C[S@+]([O-])C[C@@H](Cc3cc(F)c(N)c(OC(C(F)(F)F)C(F)(F)F)c3)[C@@H]2O)c1 | 5.2 | 18 |  |  | pKa [13]: 6.7; concentration at 4 h [5]: 900 nM; clearance [14]: 129 mL/min/kg; bioavailability [15]: 14%; Drug uptake (Brain [8]): 0.8 nmol/g
COC[C@@H](Oc1cc(C[C@@H]2C[S@@+]([O-])C[C@H](NCc3cnn(CC(C)(C)C)c3)[C@H]2O)cc(F)c1N)C(F)(F)F | 2.9 | 10 | 140 | 380 | 
CC(C)(C)c1cccc(CN[C@H]2C[S@+]([O-])C[C@@H](Cc3cc(F)c(N)c(O[C@H](CO)C(F)(F)F)c3)[C@@H]2O)c1 | 3.7 | 16 |  |  | 
COc1cc(C[C@@H]2C[S@@+]([O-])C[C@H](NCc3cccc(C(C)(C)C)c3)[C@H]2O)cc(F)c1N | 3.5 | 22 |  |  | 
COC[C@@H](Oc1cc(C[C@@H]2C[S@@+]([O-])C[C@H](NCc3cccc(C(C)(C)CO)c3)[C@H]2O)cc(F)c1N)C(F)(F)F | 3.4 | 10 | 80 | 210 | 
COC[C@@H](Oc1cc(C[C@@H]2C[S@@+]([O-])C[C@H](NCc3cc(CC(C)(C)C)on3)[C@H]2O)cc(F)c1N)C(F)(F)F | 3.1 | 19 | 580 | 510 | pKa [13]: 4.9
[2H]C([2H])(N[C@H]1C[S@+]([O-])C[C@@H](Cc2cc(F)c(N)c(O[C@H](COC)C(F)(F)F)c2)[C@@H]1O)c1cccc(C(C)(C)C)c1 |  | 19 | 600 | 530 | concentration at 4 h [6]: 400 nM; Drug uptake (Brain [7]): 0.1 nmol/g
COC[C@@H](Oc1cc(C[C@@H]2C[S@@+]([O-])C[C@H](NCc3cccc(C(C)C)c3)[C@H]2O)cc(F)c1N)C(F)(F)F | 3.7 | 20 | 690 | 550 | Drug uptake (Brain [11]): 0.2 nmol/g; concentration at 4 h [12]: 1600 nM
COC[C@@H](Oc1cc(C[C@@H]2C[S+]([O-])C[C@H](N)[C@H]2O)cc(F)c1N)C(F)(F)F (stereo not given in full) |  |  | 190 | 180 | 
COC[C@@H](Oc1cc(C[C@@H]2C[S@@+]([O-])C[C@H](NCc3cccc(OC(F)(F)F)c3)[C@H]2O)cc(F)c1N)C(F)(F)F | 3.7 | 31 | 300 | 180 | 
COC[C@@H](Oc1cc(C[C@@H]2C[S@@+]([O-])C[C@H](N[C@H](C)c3cccc(C(C)(C)C)c3)[C@H]2O)cc(F)c1N)C(F)(F)F |  | 17 | 600 | 730 | Drug uptake (Brain [11]): 0.7 nmol/g; concentration at 4 h [12]: 5400 nM
